A selection: hits, their analogues and other compounds. The true share with any hit is near 1.7%.
CHRM5 PAM: potentiates acetylcholine response at human M5 receptor; CHO-K1 hM5, Fluo-8 calcium, ACh EC20 PAM; 0% = ACh EC20, 100% = ACh EC100; P08912; AID 624038; activation, % at 3 µM; actives 0.3% (n = 360,000);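 active = activation above the run cutoff, the mean activation of all test compounds plus 3 SD, cut at about 18% in these data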
Target sequence (P08912 whole entry, looked up): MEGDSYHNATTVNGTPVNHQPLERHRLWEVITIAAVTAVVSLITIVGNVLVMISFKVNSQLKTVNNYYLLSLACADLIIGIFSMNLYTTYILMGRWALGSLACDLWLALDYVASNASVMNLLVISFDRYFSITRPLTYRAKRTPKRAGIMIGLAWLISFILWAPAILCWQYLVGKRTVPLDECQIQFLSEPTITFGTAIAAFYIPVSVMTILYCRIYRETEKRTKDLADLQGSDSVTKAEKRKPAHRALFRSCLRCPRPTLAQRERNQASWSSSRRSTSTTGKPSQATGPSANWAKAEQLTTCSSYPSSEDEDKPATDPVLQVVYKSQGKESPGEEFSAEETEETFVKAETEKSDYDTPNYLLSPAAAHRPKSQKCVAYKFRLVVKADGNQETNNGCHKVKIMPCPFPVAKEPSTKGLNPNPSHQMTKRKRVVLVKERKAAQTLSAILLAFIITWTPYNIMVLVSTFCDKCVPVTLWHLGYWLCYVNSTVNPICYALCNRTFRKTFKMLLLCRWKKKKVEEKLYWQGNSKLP
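Assay system: CHO-K1 hM5 cells. Also added: acetylcholine at EC20 concentration, added after compound. Dosing: 3 µM, single dose. Times: compound preincubation 140 s before EC20 acetylcholine addition. Signal: Fluo-8 calcium fluorescence. Measure: % activation relative to EC20 and EC100 ACh responses. Repeats: singlicate, one well per test compound.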
CHO-K1 Ca PAM: nonselective activator or artifact in parental CHO-K1 calcium assay. ATP EC20, Fluo-8 calcium fluorescence; 0% at ATP EC20, 100% at ATP max. activation, % at 3 µM. actives 0.02% (n = 360,000). AID 602247;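 active = activation above the run cutoff, the mean activation of all test compounds plus 3 SD, cut at about 40% in these data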;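 note: peak over basal fluorescence ratio in a 140 s read after ATP addition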
CHO-K1 Ca ag: counter-screen for M1 agonists: effect in parental CHO-K1 cells; Fluo-8 calcium fluorescence; scaled to maximal ATP response, vehicle zero; activation, % at 3 µM; actives 0.48% (n = 360,000); AID 602248; in the data active = activation above about 15%;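 note: untransfected CHO-K1 host cells lacking M1 receptor as counterscreen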
CHRM5 antagonist: antagonists of human muscarinic M5 receptor (CHRM5); actives 0.59% (n = 360,000); CHO-hM5 cells, Fluo-8 calcium fluorescence, ACh EC80; inhibition, % at 3 µM;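 active = inhibition above a per-plate cutoff, the mean of that plate's test compounds plus 3 SD, cut at about 27% in these data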;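 note: 0% = acetylcholine EC80 with DMSO and 100% = DMSO without agonist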
CHRM5 agonist: agonists of human muscarinic M5 receptor (CHRM5). activation, % at 3 µM. actives 0.19% (n = 360,000). AID 624037. CHO-K1 hM5 cells, Fluo-8 calcium fluorescence; 0% DMSO wells, 100% maximal acetylcholine response. P08912;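 active = activation above the run's mean over test compounds plus 3 SD, cut at about 23% in these data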;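 note: signal is peak over basal fluorescence ratio across the kinetic read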
CHO-K1 Ca antag: M1 antagonist counterscreen hit in parental CHO-K1 cells; ATP-induced calcium, Fluo-8 fluorescence; inhibition, % at 3 µM; actives 0.6% (n = 360,000); AID 602250;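 active = inhibition above a per-plate cutoff, the plate's mean sample inhibition plus 3 SD, cut at about 24% in these data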;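 note: 0% = DMSO plus EC80 ATP and 100% = DMSO alone without ATP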
Numbers without * were called inactive.

How did Cc1ccccc1CSc1nnc(-c2ccncc2)o1 do in these assays?
CHRM5 PAM: -3.7; CHO-K1 Ca PAM: 2.3; CHO-K1 Ca ag: 24.2*; CHRM5 antagonist: 2.3; CHRM5 agonist: -2.2; CHO-K1 Ca antag: 2.6

Results for O=[N+]([O-])c1ccc(N/N=C/C=C/c2ccco2)cc1 ?
CHRM5 PAM: -23.4; CHO-K1 Ca PAM: -3.7; CHO-K1 Ca ag: 20.7*; CHRM5 antagonist: 32.3*; CHRM5 agonist: 28.7*; CHO-K1 Ca antag: 19.1

What do the screens show for `CCC1(c2ccc(F)cc2)NC(=O)N(CC(=O)Nc2ccc(C(N)=O)cc2)C1=O` (stereo unspecified)?
CHRM5 PAM: 5.2; CHO-K1 Ca PAM: 6.8; CHO-K1 Ca ag: 0.4; CHRM5 antagonist: 8.8; CHRM5 agonist: -0.6; CHO-K1 Ca antag: -5.2

What do the screens show for `Cc1ccc(NC(=O)COC(=O)Cn2cnc3c2c(=O)n(C)c(=O)n3C)cc1`?
CHRM5 PAM: -5.8; CHO-K1 Ca PAM: 15.9; CHO-K1 Ca ag: 0.9; CHRM5 antagonist: 1.0; CHRM5 agonist: 3.5; CHO-K1 Ca antag: -10.0

What do the screens show for `CC1CN(C(=O)COC(=O)c2ccc(Cl)c(S(=O)(=O)N3CCCCC3)c2)CC(C)O1` (stereo unspecified)?
CHRM5 PAM: -11.0; CHO-K1 Ca PAM: 12.6; CHO-K1 Ca ag: 19.6*; CHRM5 antagonist: 14.5; CHRM5 agonist: -2.8; CHO-K1 Ca antag: 7.1

Results for O=C(NCCN1CCC(n2c(=O)[nH]c3ccccc32)CC1)C(c1ccccc1)c1ccccc1 ?
CHRM5 PAM: -24.0; CHO-K1 Ca PAM: 15.0; CHO-K1 Ca ag: 1.2; CHRM5 antagonist: 36.7*; CHRM5 agonist: -4.0; CHO-K1 Ca antag: -10.2

Results for CCC(C)[C@@H](NC(=O)OC(C)(C)C)c1nnc(S(=O)(=O)Cc2cccc(C)c2)o1 (stereo partly specified) ?
CHRM5 PAM: -6.5; CHO-K1 Ca PAM: -10.2; CHO-K1 Ca ag: 0.1; CHRM5 antagonist: -0.2; CHRM5 agonist: -1.0; CHO-K1 Ca antag: 26.5*

How did O=C(O)c1ccc(N(Cc2ccccc2)S(=O)(=O)c2ccccc2)cc1 do in these assays?
CHRM5 PAM: -1.7; CHO-K1 Ca PAM: -10.3; CHO-K1 Ca ag: 0.8; CHRM5 antagonist: 1.9; CHRM5 agonist: -1.2; CHO-K1 Ca antag: 3.4

How did Cc1cc(C([O-])=C(C(=S)Nc2ccc(F)cc2)[n+]2ccccc2)c(C)n1-c1ccc(F)cc1 do in these assays?
CHRM5 PAM: -4.3; CHO-K1 Ca PAM: 11.9; CHO-K1 Ca ag: 0.6; CHRM5 antagonist: 11.6; CHRM5 agonist: 0.6; CHO-K1 Ca antag: -8.4

How did CCOC1=C2CN(S(=O)(=O)c3ccc(C)cc3)[C@@H](c3cccs3)C[C@H]2[C@H]2C(=O)N(c3ccccc3)C(=O)[C@H]2C1 do in these assays?
CHRM5 PAM: 2.7; CHO-K1 Ca PAM: -3.8; CHO-K1 Ca ag: -0.2; CHRM5 antagonist: -0.9; CHRM5 agonist: 2.8; CHO-K1 Ca antag: 26.8*

What do the screens show for `Cc1ccc2c(c1)NC(=O)C(CC(=O)O)O2` (stereo unspecified)?
CHRM5 PAM: -4.1; CHO-K1 Ca PAM: -7.9; CHO-K1 Ca ag: 0.4; CHRM5 antagonist: 4.4; CHRM5 agonist: 0.1; CHO-K1 Ca antag: 26.0*

What do the screens show for `Cc1ccc(/C=C2\CCC3=C2OC(N)=C(C#N)C3c2ccc(C)cc2)cc1` (stereo unspecified)?
CHRM5 PAM: -27.5; CHO-K1 Ca PAM: -12.3; CHO-K1 Ca ag: 15.7*; CHRM5 antagonist: 33.0*; CHRM5 agonist: 4.4; CHO-K1 Ca antag: 34.7*

How did CCCc1cc2c(cc1N(C)S(=O)(=O)c1ccccc1)OCO2 do in these assays?
CHRM5 PAM: -12.2; CHO-K1 Ca PAM: 12.0; CHO-K1 Ca ag: -0.6; CHRM5 antagonist: 28.0*; CHRM5 agonist: -3.4; CHO-K1 Ca antag: -14.2

Results for Cc1nn(Cc2ccc(C(=O)Nc3ccc(C(=O)OC(C)C)cc3)o2)c(C)c1Cl ?
CHRM5 PAM: -6.0; CHO-K1 Ca PAM: -8.6; CHO-K1 Ca ag: 1.0; CHRM5 antagonist: 5.5; CHRM5 agonist: -1.7; CHO-K1 Ca antag: -2.5

What do the screens show for `COC(=O)c1c(NC(=O)c2cccc([N+](=O)[O-])c2)sc(C(N)=O)c1C`?
CHRM5 PAM: 4.9; CHO-K1 Ca PAM: -9.6; CHO-K1 Ca ag: -0.7; CHRM5 antagonist: -1.2; CHRM5 agonist: -2.6; CHO-K1 Ca antag: 28.6*

What do the screens show for `CCN(CC)C(=O)c1[nH]cnc1C(=O)NCC(=O)OCc1ccccc1`?
CHRM5 PAM: -29.0; CHO-K1 Ca PAM: 4.5; CHO-K1 Ca ag: 8.9; CHRM5 antagonist: 26.9*; CHRM5 agonist: 3.1; CHO-K1 Ca antag: -3.8

How did C=CCNc1nc2c(c(=O)n(C)c(=O)n2C)n1CC do in these assays?
CHRM5 PAM: -5.3; CHO-K1 Ca PAM: -9.2; CHO-K1 Ca ag: 1.1; CHRM5 antagonist: 1.0; CHRM5 agonist: 0.3; CHO-K1 Ca antag: 30.5*

How did COc1cc(C)ccc1OCc1cc(C(=O)N2C[C@H]3CC[C@H]2C3)no1 do in these assays?
CHRM5 PAM: -1.1; CHO-K1 Ca PAM: 16.8; CHO-K1 Ca ag: 1.4; CHRM5 antagonist: 2.9; CHRM5 agonist: -2.2; CHO-K1 Ca antag: -15.9

How did COc1cccc(Oc2coc3c(CN4CCOCC4)c(O)ccc3c2=O)c1 do in these assays?
CHRM5 PAM: -2.5; CHO-K1 Ca PAM: -2.1; CHO-K1 Ca ag: -0.2; CHRM5 antagonist: 4.4; CHRM5 agonist: -7.9; CHO-K1 Ca antag: 27.7*

What do the screens show for `O=C(NCCN1C(=O)CSC1=O)C1CC(=O)N(c2ccccc2)C1` (stereo unspecified)?
CHRM5 PAM: 3.9; CHO-K1 Ca PAM: 19.5; CHO-K1 Ca ag: 0.2; CHRM5 antagonist: -9.8; CHRM5 agonist: -2.1; CHO-K1 Ca antag: -2.5

How did O=S1(=O)CC(N2CCCC2)CN1Cc1cn(Cc2ccc(F)cc2)nn1 (stereo unspecified) do in these assays?
CHRM5 PAM: -2.1; CHO-K1 Ca PAM: 15.6; CHO-K1 Ca ag: 0.6; CHRM5 antagonist: 3.6; CHRM5 agonist: -0.6; CHO-K1 Ca antag: -12.2

Results for Cc1cc(C)cc(N2C(=O)C3CCCN3C2=S)c1 (stereo unspecified) ?
CHRM5 PAM: -0.1; CHO-K1 Ca PAM: 15.3; CHO-K1 Ca ag: 17.0*; CHRM5 antagonist: 1.0; CHRM5 agonist: -3.4; CHO-K1 Ca antag: -6.9

How did O=[N+]([O-])c1cc(S(=O)(=O)N2CCOCC2)ccc1NS(=O)(=O)c1ccccc1 do in these assays?
CHRM5 PAM: -20.9; CHO-K1 Ca PAM: 9.9; CHO-K1 Ca ag: 1.8; CHRM5 antagonist: 20.1; CHRM5 agonist: -2.8; CHO-K1 Ca antag: -12.2

What do the screens show for `CCc1ccccc1Nc1ncnc2ccccc12`?
CHRM5 PAM: -5.8; CHO-K1 Ca PAM: 0.7; CHO-K1 Ca ag: 5.8; CHRM5 antagonist: -5.1; CHRM5 agonist: -0.4; CHO-K1 Ca antag: -13.9

What do the screens show for `COc1ccccc1Cn1c(C)nc2ccccc21`?
CHRM5 PAM: -2.6; CHO-K1 Ca PAM: -17.6; CHO-K1 Ca ag: 4.3; CHRM5 antagonist: 13.8; CHRM5 agonist: -1.8; CHO-K1 Ca antag: 17.5

What do the screens show for `CCSC1=NSC2=NC(=O)/C(=C\c3coc4ccccc4c3=O)C(=N)N12`?
CHRM5 PAM: -21.1; CHO-K1 Ca PAM: -13.6; CHO-K1 Ca ag: 58.6*; CHRM5 antagonist: 63.5*; CHRM5 agonist: 50.7*; CHO-K1 Ca antag: 48.3*
